Results on 30 compounds are retold here after ChEMBL document CHEMBL2385009, “Guaiane-type sesquiterpenes from Curcuma phaeocaulis and their inhibitory effects on nitric oxide production” (J Nat Prod, 2013).

Data set [1] concerns RAW264.7. The experiment in a line: Antiinflammatory activity in mouse RAW264.7 cells assessed as inhibition of LPS-induced nitric oxide production after 24 hrs by Griess assay. The class given is functional, cell-based. The note with it: RAW264.7, 24 h. In outline: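 RAW 264.7 cells seeded at 1 × 10^5 cells/well, stimulated with LPS 1 μg/mL with or without test compound, 37 °C for 24 h. Nitrite in cell-free supernatant, taken as the NO indicator, measured by Griess reaction: supernatant mixed 1:1 with equal parts 1% sulfanilamide in 5% phosphoric acid and 0.1% N-(1-naphthyl)ethylenediamine, absorbance at 540 nm. Values given as IC50.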
On the technique in general: Griess reagent forms a coloured azo dye with nitrite.

In data set [2] the test system is RAW264.7. In words: Cytotoxicity against mouse RAW264.7 cells at IC50 by MTT assay. It counts as cell-based. (In general: Formazan colour is commonly taken as a measure of viable cells.)

pIC50: −log10 of the molar value.

In the case of `CC1=C2C[C@@H]3[C@@](C)(O)CC[C@]3(O)[C@](C)(O)C=C2OC1=O` [ZEDOALACTONE B], in data set [1], the pIC50 was 5.89. In data set [2], the Activity result is listed as “Non-toxic”.
For `CC1=CC(=O)[C@@]2(C[C@]3(O)[C@@H](C)CC[C@@H]13)OC2(C)C` [OXYCURCUMENOL EPOXIDE], the pIC50 in data set [1] was 4.24. The Activity result in data set [2] is recorded as “Non-toxic”.
`CC1=C[C@]2(O)O[C@@]3(CC2=C(C)C)[C@@H](C)CC[C@@H]13` [CURCUMENOL]: the negative-log IC50 (pIC50) in data set [1] was 5.38. In addition, the Activity result in data set [2] is “Non-toxic”.
`CC1=C2C[C@H]3[C@H](CC[C@]3(C)O)[C@](C)(O)C=C2OC1=O`: the pIC50 in data set [1] was 5.54. Further, in data set [2], the Activity result is reported as “Non-toxic”.
Take `CC1=C2C[C@H]3[C@@](C)(O)CC[C@@]34O[C@@]2(C[C@@]4(C)O)OC1=O`: in data set [1], the pIC50 is 5.82. Moreover, the Activity result in data set [2] is on record as “Non-toxic”.
Consider `CC(=O)CCc1ccc(C(C)(C)O)c(=O)cc1C` [CURCUMADIONOL], for which, in data set [1], the pIC50 was 4.27. In addition, the Activity result in data set [2] is reported as “Non-toxic”.
Take `C=C1C[C@]2(O)O[C@@]3(CC2=C(C)C)[C@@H](C)CC[C@@H]13` [ISOCURCUMENOL]: in data set [1], the negative-log IC50 (pIC50) was 5.01. In data set [2], the Activity entry is listed as “Non-toxic”.
For the compound `CC1=C2C[C@@H]3[C@H](CC[C@@]3(C)O)[C@@](C)(O)C[C@@H]2OC1=O`, the pIC50 in data set [1] is 4.24. In data set [2], the Activity entry is “Non-toxic”.
`COc1ccc2c(c1)c(CC(=O)O)c(C)n2C(=O)c1ccc(Cl)cc1` [INDOMETHACIN]: the negative-log IC50 (pIC50) in data set [1] is 4.92.
In the case of `CC1=C2C[C@@H]3[C@@](C)(O)CC[C@]34O[C@]4(C)[C@H](O)[C@]2(O)OC1=O` [ZEDOAROLIDE A], in data set [1], the pIC50 is 4.06. Besides, in data set [2], the Activity result is reported as “Non-toxic”.
Take `CC1=CC(=O)CC[C@@H]2[C@@](C)(O)CC[C@@]12O`: the pIC50 in data set [1] was 4.71. Also, the Activity entry in data set [2] is recorded as “Non-toxic”.
Turning to `CC(C)=C1C[C@H]2[C@@H](CC[C@]2(C)O)[C@](C)(O)CC1=O` [ZEDOARONDIOL], the pIC50 in data set [1] is 4.27. Further, the Activity entry in data set [2] is reported as “Non-toxic”.
`CC1=CC(=O)C(=C(C)C)C[C@H]2[C@H]1CC[C@]2(C)O` [PROCURCUMENOL]: the negative-log IC50 (pIC50) in data set [1] was 4.86. For the same compound, the Activity entry in data set [2] is given as “Non-toxic”.
On to `CC1=C2C[C@@H]3[C@@](C)(O)CC[C@]3(O)[C@@](C)(O)C=C2OC1=O` [ZEDOALACTONE D], for which the pIC50 in data set [1] was 5.80. Besides, the Activity entry in data set [2] was “Non-toxic”.
Consider `CC(C)C1=C[C@@H]2[C@@H](CC[C@@H]2C)[C@@](C)(O)CC1`, for which, in data set [1], the negative-log IC50 (pIC50) is 4.94. In addition, in data set [2], the Activity entry is given as “Non-toxic”.
For the compound `CC1=C2C[C@@H]3[C@H](CC[C@@]3(C)O)[C@](C)(O)C[C@H]2OC1=O`, in data set [1], the negative-log IC50 (pIC50) was 5.72. Besides, the Activity entry in data set [2] is on record as “Non-toxic”.
As to `CC(C)C1=C[C@H]2[C@@H](CC[C@]2(C)O)[C@](C)(O)CC1` [ALISMOXIDE], the pIC50 in data set [1] is 5.37. The Activity entry in data set [2] is reported as “Non-toxic”.
Consider `CC1=C2C[C@@H]3[C@@](C)(O)CC[C@@]3(O)[C@](C)(O)C=C2OC1=O`, for which the pIC50 in data set [1] is 5.52. Besides, the Activity result in data set [2] is on record as “Non-toxic”.
As to `CC1=CC(=O)C(=C(C)C)C[C@@]2(O)[C@H]1CC[C@]2(C)O` [PROCURCUMADIOL], the negative-log IC50 (pIC50) in data set [1] was 4.93. Moreover, in data set [2], the Activity result was “Non-toxic”.
`CC(C)=C1C[C@H]2[C@@H](CC[C@]2(C)O)C(CO)=CC1=O`: the pIC50 in data set [1] was 4.89. Moreover, the Activity entry in data set [2] is given as “Non-toxic”.
Taken in the same sequence, the figures for `CC1=C2C[C@H]3[C@H](CC[C@]3(C)O)[C@@](C)(O)C[C@]2(O)OC1=O` [ZEDOAROLIDE B] were 5.34 and “Non-toxic”.
Regarding `CC(C)=C1C[C@H]2[C@H](CC[C@]2(C)O)[C@](C)(O)CC1=O` [(1S,4S,5S,10R)-ZEDOARONDIOL], in data set [1], the negative-log IC50 (pIC50) is 4.78. In addition, the Activity result in data set [2] was “Non-toxic”.
In the case of `CC1=C[C@@]2(O)O[C@@]3(CC2=C(C)C)[C@H](C)CC[C@@H]13`, in data set [1], the negative logarithm of the IC50 (pIC50) was 4.28. Also, the Activity entry in data set [2] is recorded as “Non-toxic”.
Regarding `CC1=C2C[C@]3(O)[C@H](C)CC[C@H]3[C@@](C)(O)C=C2OC1=O`, the pIC50 in data set [1] was 4.52. The Activity result in data set [2] was “Non-toxic”.
For the compound `CC(C)=C1C[C@H]2[C@H](CC[C@]2(C)O)[C@@](C)(O)CC1=O` [ISOZEDOARONDIOL], in data set [1], the negative logarithm of the IC50 (pIC50) was 5.85. Besides, in data set [2], the Activity result is “Non-toxic”.
For the compound `CC1=C2C[C@H]3[C@H](CC[C@]3(C)O)[C@@](C)(O)C[C@H]2OC1=O` [ZEDOALACTONE A], the pIC50 in data set [1] is 5.80. Besides, the Activity entry in data set [2] is on record as “Non-toxic”.
Taken in the same sequence, the figures for `Cc1cc(=O)c(C(C)(C)O)cc2c1CC[C@]2(C)O` were 5.23 and “Non-toxic”.
For `CC1=C2C[C@H]3[C@H](CC[C@]3(C)O)[C@@](C)(O)C[C@@H]2OC1=O` [ZEDOALACTONE C], the pIC50 in data set [1] is 4.21. In data set [2], the Activity entry is recorded as “Non-toxic”.
For the compound `C[C@]12CCC(=O)C=C1CC[C@@H]1[C@@H]2[C@@H](O)C[C@@]2(C)[C@H]1CC[C@]2(O)C(=O)CO` [HYDROCORTISONE], the negative-log IC50 (pIC50) in data set [1] was 4.36.
For `CC(C)=C1C[C@H]2[C@@H](CC[C@]2(C)O)[C@@](C)(O)CC1=O`, in data set [1], the pIC50 is 4.99. Further, the Activity entry in data set [2] is on record as “Non-toxic”.

One may read the pIC50 as −log10 of the IC50, conventionally taken in molar units.
